Laboratory results published in ChEMBL document CHEMBL3286371, “wALADin benzimidazoles differentially modulate the function of porphobilinogen synthase orthologs” (J Med Chem, 2014).
Activity calls are given as the source filed them. No cut-off for these calls is given here.

Legend:
[1] = biological target: T1, Delta-aminolevulinic acid dehydratase (Escherichia coli (strain K12)) (UniProt P0ACB2); experiment: Stimulation of Escherichia coli recombinant PBGS using 5-ALA as substrate at […]
T1 sequence (whole entry): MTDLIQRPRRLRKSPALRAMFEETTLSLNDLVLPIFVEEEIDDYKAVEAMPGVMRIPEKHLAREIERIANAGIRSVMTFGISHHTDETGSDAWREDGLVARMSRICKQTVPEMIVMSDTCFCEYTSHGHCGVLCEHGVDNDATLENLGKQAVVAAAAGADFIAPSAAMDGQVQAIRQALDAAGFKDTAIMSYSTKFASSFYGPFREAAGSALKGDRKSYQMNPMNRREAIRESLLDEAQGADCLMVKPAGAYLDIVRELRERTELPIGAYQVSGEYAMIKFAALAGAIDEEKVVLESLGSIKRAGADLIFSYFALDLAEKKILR

[2] = biological target: T2, Delta-aminolevulinic acid dehydratase, chloroplastic (Pisum sativum, UniProt P30124); experiment: Inhibition of Pisum sativum PBGS using 5-ALA as substrate; design: species or system Lathyrus oleraceus
T2 sequence (P30124 whole entry): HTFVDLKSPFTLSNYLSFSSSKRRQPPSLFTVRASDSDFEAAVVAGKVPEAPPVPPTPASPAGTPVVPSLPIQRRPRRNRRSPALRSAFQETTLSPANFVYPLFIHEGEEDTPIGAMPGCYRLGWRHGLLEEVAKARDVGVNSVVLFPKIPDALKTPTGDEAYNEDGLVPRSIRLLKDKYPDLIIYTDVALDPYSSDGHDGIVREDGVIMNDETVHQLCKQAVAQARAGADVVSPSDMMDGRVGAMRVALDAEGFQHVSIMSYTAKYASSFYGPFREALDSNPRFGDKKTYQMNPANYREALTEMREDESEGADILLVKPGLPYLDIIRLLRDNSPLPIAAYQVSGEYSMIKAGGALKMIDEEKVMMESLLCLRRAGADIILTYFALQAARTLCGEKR
Summary of the method: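 Pea (P. sativum) PBGS at 300 nM subunit in 100 mM BTP-HCl pH 8.5 with 1 mM MgCl2, 5 mM DTT and 0.2 mM 5-ALA, 15 min at 36 °C. Porphobilinogen detected with Ehrlich's reagent. Activity normalized to 6.7% DMSO control as 100%. IC50 from variable-slope normalized-response fit.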

[3] = biological target: T1, Delta-aminolevulinic acid dehydratase (Escherichia coli (strain K12)); experiment: Inhibition of Escherichia coli recombinant PBGS using 5-ALA as substrate at […]
[4] = biological target: T3, Delta-aminolevulinic acid dehydratase (Homo sapiens, UniProt P13716); experiment: Inhibition of human PBGS using 5-ALA as substrate
T3 sequence (P13716 whole entry): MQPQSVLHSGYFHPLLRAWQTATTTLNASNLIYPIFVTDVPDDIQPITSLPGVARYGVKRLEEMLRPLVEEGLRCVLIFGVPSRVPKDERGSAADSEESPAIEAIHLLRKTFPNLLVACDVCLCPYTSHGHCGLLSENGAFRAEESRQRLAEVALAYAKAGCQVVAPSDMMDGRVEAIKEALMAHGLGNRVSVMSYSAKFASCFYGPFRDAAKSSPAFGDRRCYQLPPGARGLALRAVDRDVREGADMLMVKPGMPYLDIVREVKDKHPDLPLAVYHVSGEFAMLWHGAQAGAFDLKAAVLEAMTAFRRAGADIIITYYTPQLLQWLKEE

Toxoplasma gondii [5] = experiment: Stimulation of Toxoplasma gondii recombinant PBGS using 5-ALA as substrate at […]
[6] = biological target: Delta-aminolevulinic acid dehydratase (Pseudomonas aeruginosa (strain ATCC 15692 / PAO1 / 1C / PRS 101 / LMG12228)) (UniProt Q59643); experiment: Stimulation of Pseudomonas aeruginosa PAO1 recombinant PBGS using 5-ALA as substrate at […]
Delta-aminolevulinic acid dehydratase (Pseudomonas aeruginosa (strain ATCC 15692 / PAO1 / 1C / PRS 101 / LMG12228)), sequence (Q59643 whole entry): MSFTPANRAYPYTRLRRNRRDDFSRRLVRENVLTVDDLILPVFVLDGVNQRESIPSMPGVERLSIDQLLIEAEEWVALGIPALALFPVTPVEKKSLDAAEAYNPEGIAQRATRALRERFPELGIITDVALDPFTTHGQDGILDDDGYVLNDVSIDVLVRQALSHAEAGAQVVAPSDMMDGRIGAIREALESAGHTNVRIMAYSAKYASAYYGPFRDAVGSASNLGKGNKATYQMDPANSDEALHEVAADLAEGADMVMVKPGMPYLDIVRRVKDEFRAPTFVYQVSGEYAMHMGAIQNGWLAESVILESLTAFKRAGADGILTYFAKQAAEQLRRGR

[7] = biological target: Delta-aminolevulinic acid dehydratase (Yersinia enterocolitica W22703) (UniProt F4MUJ9); experiment: Stimulation of Yersinia enterocolitica recombinant PBGS expressed in Escherichia coli using 5-ALA as substrate at […]
Delta-aminolevulinic acid dehydratase (Yersinia enterocolitica W22703), sequence (F4MUJ9 as listed by the source): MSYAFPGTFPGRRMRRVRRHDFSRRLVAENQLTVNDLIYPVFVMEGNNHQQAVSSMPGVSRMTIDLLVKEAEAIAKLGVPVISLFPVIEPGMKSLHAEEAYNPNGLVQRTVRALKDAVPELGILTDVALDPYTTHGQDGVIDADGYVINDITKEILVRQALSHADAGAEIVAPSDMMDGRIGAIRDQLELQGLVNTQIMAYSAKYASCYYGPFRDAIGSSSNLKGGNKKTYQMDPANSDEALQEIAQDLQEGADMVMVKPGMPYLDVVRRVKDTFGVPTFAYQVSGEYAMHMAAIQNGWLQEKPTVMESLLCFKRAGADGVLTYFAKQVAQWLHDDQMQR

[8] = biological target: Delta-aminolevulinic acid dehydratase (Pseudomonas aeruginosa (strain ATCC 15692 / PAO1 / 1C / PRS 101 / LMG12228)) (UniProt Q59643); experiment: Inhibition of Pseudomonas aeruginosa PAO1 recombinant PBGS using 5-ALA as substrate at […]
[9] = biological target: T4, Delta-aminolevulinic acid dehydratase (Drosophila melanogaster, UniProt Q9VTV9); experiment: Inhibition of Drosophila melanogaster recombinant PBGS using 5-ALA as substrate
T4 sequence (Q9VTV9 whole entry): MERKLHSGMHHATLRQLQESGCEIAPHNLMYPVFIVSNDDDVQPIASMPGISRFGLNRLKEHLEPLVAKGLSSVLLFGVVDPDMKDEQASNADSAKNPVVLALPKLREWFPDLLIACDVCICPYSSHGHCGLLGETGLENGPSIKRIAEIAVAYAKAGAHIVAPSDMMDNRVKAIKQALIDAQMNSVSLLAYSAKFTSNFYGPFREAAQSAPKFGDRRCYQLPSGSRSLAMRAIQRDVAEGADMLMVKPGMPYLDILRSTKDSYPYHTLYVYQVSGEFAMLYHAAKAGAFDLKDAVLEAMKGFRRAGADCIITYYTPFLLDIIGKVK

[10] = biological target: T5, Delta-aminolevulinic acid dehydratase (Wolbachia sp. subsp. Brugia malayi (strain TRS), UniProt Q5GSR3); experiment: Inhibition of C-terminal His-tagged Wolbachia PBGS using 5-ALA as substrate
T5 sequence (Q5GSR3 whole entry): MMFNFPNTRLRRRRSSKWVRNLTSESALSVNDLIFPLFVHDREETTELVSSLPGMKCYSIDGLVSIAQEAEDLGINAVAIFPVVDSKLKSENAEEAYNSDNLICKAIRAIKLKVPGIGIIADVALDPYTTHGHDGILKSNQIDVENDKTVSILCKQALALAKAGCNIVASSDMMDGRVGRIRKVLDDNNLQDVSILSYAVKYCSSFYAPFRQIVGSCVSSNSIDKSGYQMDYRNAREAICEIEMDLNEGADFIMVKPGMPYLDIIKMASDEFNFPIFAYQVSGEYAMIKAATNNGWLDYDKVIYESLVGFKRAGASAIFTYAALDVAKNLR

Toxoplasma gondii [11] = experiment: Inhibition of Toxoplasma gondii recombinant PBGS using 5-ALA as substrate at […]
[12] = biological target: Delta-aminolevulinic acid dehydratase (Yersinia enterocolitica W22703) (UniProt F4MUJ9); experiment: Inhibition of Yersinia enterocolitica recombinant PBGS expressed in Escherichia coli using 5-ALA as substrate at […]
[13] = biological target: Delta-aminolevulinic acid dehydratase (Pseudomonas aeruginosa (strain ATCC 15692 / PAO1 / 1C / PRS 101 / LMG12228), UniProt Q59643); experiment: Stimulation of Pseudomonas aeruginosa PAO1 recombinant PBGS using 5-ALA as substrate
Delta-aminolevulinic acid dehydratase (Pseudomonas aeruginosa (strain ATCC 15692 / PAO1 / 1C / PRS 101 / LMG12228), UniProt Q59643), sequence (Q59643 whole entry): as the sequence (Q59643 whole entry) above
Summary of the method: (§1)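 His-tagged PaPBGS at 150 nM subunit in 100 mM Tris-HCl pH 8.0 with 1 mM MgCl2, 100 mM KCl and 0.2 mM 5-ALA, 10 min at 36 °C, with turnover at most 30%. Porphobilinogen read with Ehrlich's reagent. Activity normalized to 6.7% DMSO control as 100%. EC50 from variable-slope agonist fit.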

Toxoplasma gondii [14] = experiment: Stimulation of Toxoplasma gondii recombinant PBGS using 5-ALA as substrate relative to control
Summary of the method: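 Recombinant T. gondii PBGS (hemB in pET-21b, expressed in BL21 E. coli) at 250 nM subunit in 100 mM Tris-HCl pH 8.0, 1 mM MgCl2, 5 mM DTT, with 200 μM 5-ALA, 20 min at 36 °C. Porphobilinogen was read with Ehrlich's reagent, and turnover was kept at or below 30%.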

[15] = biological target: T6, Delta-aminolevulinic acid dehydratase (Escherichia coli (strain K12), UniProt P0ACB2); experiment: Stimulation of Escherichia coli recombinant PBGS using 5-ALA as substrate
T6 sequence (P0ACB2 whole entry): T1 sequence (whole entry)
Summary of the method: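 E. coli PBGS at 200 nM subunit in 100 mM BTP-HCl pH 8.1 with 1 mM MgCl2, 10 μM ZnCl2, 5 mM DTT and 0.2 mM 5-ALA, 10 min at 36 °C. Porphobilinogen detected with Ehrlich's reagent. Activity normalized to control with 6.7% DMSO set at 100%. EC50 by log(agonist) vs response variable-slope fit.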

[16] = biological target: Delta-aminolevulinic acid dehydratase (Yersinia enterocolitica W22703) (UniProt F4MUJ9); experiment: Stimulation of Yersinia enterocolitica recombinant PBGS expressed in Escherichia coli using 5-ALA as substrate relative to control
Summary of the method: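 Y. enterocolitica PBGS, expressed in E. coli from pET3, at 150 nM subunit in 100 mM BTP-HCl pH 8.0 with 1 mM MgCl2, 5 mM DTT, 100 mM KCl and 0.2 mM 5-ALA, 10 min at 36 °C. Porphobilinogen read with Ehrlich's reagent. Activity normalized to 6.7% DMSO control as 100%. EC50 from variable-slope agonist fit.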

[17] = biological target: Delta-aminolevulinic acid dehydratase (Pseudomonas aeruginosa (strain ATCC 15692 / PAO1 / 1C / PRS 101 / LMG12228)) (UniProt Q59643); experiment: Stimulation of Pseudomonas aeruginosa PAO1 recombinant PBGS using 5-ALA as substrate relative to control; summary of the method: as §1
[18] = Stimulation of Toxoplasma gondii recombinant PBGS using 5-ALA as substrate
Summary of the method: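 T. gondii PBGS, expressed from pET-21b in BL21 E. coli and purified, at 250 nM subunit in 100 mM Tris-HCl pH 8.0 with 1 mM MgCl2, 5 mM DTT and 0.2 mM 5-ALA, 20 min at 36 °C. Porphobilinogen detected with Ehrlich's reagent. Activity normalized to 6.7% DMSO control. EC50 by variable-slope agonist fit.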

Row | Structure (SMILES) | Smax [1] [%] | IC50 [2] [µM] | inhibition [3] | IC50 [4] [µM] | Smax (Toxoplasma gondii [5]) [%] | Smax [6] [%] | Smax [7] [%] | inhibition [8] | IC50 [9] [µM] | IC50 [10] [µM] | inhibition (Toxoplasma gondii [11]) | inhibition [12] | EC50 [13] [µM] | Smax (Toxoplasma gondii [14]) [%] | EC50 [15] [µM] | Smax [16] [%] | Smax [17] [%] | EC50 [18] [µM]
1 | COc1cccc(Cn2cnc3cc(C(=O)O)ccc32)c1 | 100 | 155 | inactive | 156 | 100 | 100 | 100 | inactive | 370 | 205 | inactive | inactive |  |  |  |  |  | 
2 | O=C(O)c1ccc2c(c1)nc(CCNC(=O)c1cccs1)n2Cc1ccc(C(F)(F)F)cc1 |  | 44.3 |  | 637 |  |  |  |  | 1010 | 38.6 |  |  | 68 | 118 | 39 | 142 | 140 | 37
3 | Cn1cnc2cc(C(=O)O)ccc21 | 100 | 257 | inactive |  | 100 | 100 | 100 | inactive | > 1000 |  | inactive | inactive |  |  |  |  |  | 
4 | O=C(O)c1ccc2c(c1)ncn2Cc1ccccc1C(F)(F)F | 100 | 64.3 | inactive | 145 | 100 | 100 | 100 | inactive | > 1000 | 293 | inactive | inactive |  |  |  |  |  | 
5 | O=C(O)c1ccc2nc(CCNC(=O)c3cccs3)n(Cc3cccc(C(F)(F)F)c3)c2c1 | 100 | 89 | inactive |  |  | 100 | 131 | inactive | 257 | 317 |  |  |  |  |  |  |  | 
6 | O=C(O)c1ccc2[nH]cnc2c1 | 100 | > 500 | inactive | 511 | 100 | 100 | 100 | inactive | > 1000 | 500 | inactive | inactive |  |  |  |  |  | 
